# Measurements pooled from the literature.
# Lines come from different studies, so protocols differ.
# Target: Calcium/calmodulin-dependent protein kinase type II subunit alpha (CAMK2A, Homo sapiens, UniProt Q9UQM7)
Structure (SMILES),test,setting,measurement,value
C1=C/COCc2cc(ccc2OCCN2CCCC2)Nc2nccc(n2)-c2cccc(c2)COC/1,binding,0.1 µM,remaining binding,91%
COc1ccc2[nH]c3c4[nH]c5ccc(OC)cc5c4c4c(c3c2c1)C(=O)NC4=O,binding,1 µM,remaining binding,70%
CCCCCCCCCCCO,"enzyme activity, inhibitor",10 µM,inhibition,-20%
C=CC(=O)N1CCC([C@@H]2CCNc3c(C(N)=O)c(-c4ccc(Oc5ccccc5)cc4)nn32)CC1,"enzyme activity, inhibitor",1 µM,inhibition,0%
CC(C)S(=O)(=O)c1ccc2nccc(Nc3ccc4sc(C5CCCC5)nc4c3)c2c1,"enzyme activity, inhibitor",1 µM,activity vs control,104%
CO[C@@H]1[C@H](N(C)C(=O)c2ccccc2)C[C@H]2O[C@]1(C)n1c3ccccc3c3c4c(c5c6ccccc6n2c5c31)C(=O)NC4,"enzyme activity, inhibitor",1 µM,inhibition,94%
COc1ccc2oc(-c3ccc4nc(N)oc4c3)c/c(=N\c3ccccc3NC(=O)CCN)c2c1,binding,1 µM,remaining binding,93%
CCCCCCCCCCCCCCCCCCCCCCO,"enzyme activity, inhibitor",10 µM,inhibition,-5%
CCCCC(=O)Nc1ccc(-c2ccc3ncn(CCC)c(=O)c3c2)cn1,"binding, competition with immobilised ligand",0.5 µM,remaining binding,100%
C[C@H]1CC[C@H](n2c3cnccc3c3cnc(Nc4ccc5c(n4)CCN(C(=O)CO)C5)nc32)CC1,cell-free assay,1 µM,remaining signal,33%
